T cruzi HTS: intracellular Trypanosoma cruzi inhibition; intracellular Trypanosoma cruzi in host cells, plate reader; activity score (inhibition), % at 5.01 µM; 22,000 compounds, 4.9% hits; in the data active means activity score above about 55%;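 further: parasites and compound incubated about four days before reading; 0% = median of neutral control wells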
A1 apoptosis 2: blocks A1, raising caspase activity; MEF A1-2A-BIM cells, caspase-Glo luminescence, 3 h; percent of clofoctol response, DMSO zero; AID 2465; 24,000 tested, under 10 active; caspase activation, % (concentration not given with the values); in the data active means caspase activation above about 5.9%
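Evaluation: Caspase-3/7 activity from luminescence increase | Assay system: A1-2A-BIM mouse embryonic fibroblasts | Quantity: 2500 MEF cells/well | Medium: RPMI-1640 plus 10% FBS | Detection: Caspase-Glo 3/7 luminescence, 1 h at room temperature | Dosing: 50 nL compound per well, pinned | Timing: Cells settled overnight, compound exposure 3 h at 37 °C, 5% CO2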
INS-1E rescue: preserves ATP levels in cytokine-treated INS-1E cells | INS-1E cytokine-induced death, ATP luminescence, 48 h; normalised: neutral wells 0, positive control 100 | protection from cytokine-induced ATP loss, % at 10 µM | 20,000 compounds, 0.1% hits;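 active means mean replicate protection from cytokine-induced ATP loss at least 50% and at least 75% of replicates each reaching 50%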
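Assay system: INS-1E rat insulinoma cells. Amount: 8000 cells per well. Medium: phenol-red-free RPMI with 5% fetal bovine serum. Reagent: IL-1β, TNF-α and IFN-γ cytokine mix. Doses: one compound concentration, pin transfer. Schedule: 48 h co-treatment, 10 min post-lysis read. Detection: CellTiter-Glo luminescence measuring cellular ATP.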
The depositor's hits bear a star; u = inconclusive; x = no result given. This excerpt belongs to a sample that is enriched for hits.

SMILES | T cruzi HTS | A1 apoptosis 2 | INS-1E rescue
C[C@H](CO)N1C[C@H](C)[C@H](CN(C)Cc2ccc(Cl)c(Cl)c2)Oc2ccc(NC(=O)Cc3cn(C)c4ccccc34)cc2C1=O | 56.4* | 0.5 | -21.4
C[C@H]1CN([C@@H](C)CO)C(=O)c2cccc(NC(=O)c3ccncc3)c2O[C@H]1CN(C)C(=O)Nc1ccc(C(F)(F)F)cc1 | 85.8* | 1.2 | 7.6
C[C@@H]1CN([C@H](C)CO)C(=O)c2cccc(NS(=O)(=O)c3ccccc3)c2O[C@@H]1CN(C)Cc1ccc(C(=O)Nc2ccccc2N)cc1 | 75.3* | x | 11.5
O=C(N/N=C/[C@@H](O)[C@@H](O)[C@H](O)[C@H](O)CO)c1ccccc1O | -10.6 | 1.1 | -11.0
C[C@H](CO)N1C[C@H](C)[C@H](CN(C)Cc2cccc(C(F)(F)F)c2)Oc2ncc(-c3cccc(C(F)(F)F)c3)cc2C1=O | 88.8* | -0.4 | x
C[C@H](CO)N1C[C@H](C)[C@H](CN(C)Cc2ccc(-c3ccccc3)cc2)Oc2c(NS(=O)(=O)c3ccc(F)cc3)cccc2C1=O | 57.7* | 0.1 | -32.5
O=C(N/N=C/c1ccccc1C(=O)O)c1ccccn1 | 0.7 | -12.7 | -13.4
C[C@H]1CN([C@@H](C)CO)C(=O)Cc2cc(NC(=O)Cc3cn(C)c4ccccc34)ccc2O[C@@H]1CN(C)Cc1ccc(Cl)c(Cl)c1 | x | 0.0 | x
Cc1ccc(S(=O)(=O)Nc2cccc3c2O[C@H](CN(C)Cc2ccc(C(=O)Nc4ccccc4N)cc2)[C@@H](C)CN([C@H](C)CO)C3=O)cc1 | x | 1.5 | x
C[C@H](CO)N1C[C@H](C)[C@H](CN(C)Cc2ccc3c(c2)OCO3)Oc2c(NC(=O)Nc3ccc(C(F)(F)F)cc3)cccc2C1=O | 62.2* | 0.0 | -50.8
Cc1noc(C)c1S(=O)(=O)Nc1ccc2c(c1)CC(=O)N([C@@H](C)CO)C[C@H](C)[C@@H](CN(C)Cc1ccccc1)O2 | 26.6 | -0.6 | 2.4
CNC[C@H]1Oc2ccc(NS(=O)(=O)c3ccc(OC)cc3)cc2CC(=O)N([C@H](C)CO)C[C@H]1C | -18.5 | -0.5 | 3.5
C[C@H](CO)N1C[C@H](C)[C@@H](CN(C)CC2CCCCC2)OCCCC[C@H](C)Oc2ccc(N(C)C)cc2C1=O | x | 0.0 | x
Cc1noc(C)c1NC(=O)Nc1ccc2c(c1)CC(=O)N([C@@H](C)CO)C[C@H](C)[C@@H](CN(C)S(C)(=O)=O)O2 | -14.9 | -0.5 | 6.4
C[C@H](CO)N1C[C@H](C)[C@H](CN(C)Cc2ccc(Cl)c(Cl)c2)Oc2c(NC(=O)CCCCCC(=O)Nc3ccccc3N)cccc2C1=O | 65.9* | -1.3 | 14.8
C[C@@H]1CN([C@H](C)CO)C(=O)c2cccc(NC(=O)Nc3cccc4ccccc34)c2O[C@@H]1CN(C)Cc1ccc(-c2ccccc2)cc1 | 61.3* | x | -18.7
C[C@@H]1CN([C@@H](C)CO)C(=O)c2cc(NC(=O)Nc3cccc4ccccc34)ccc2O[C@H]1CN(C)Cc1ccccc1 | u | x | -15.1
CCO[C@H]1OC(C(=O)N2CCCC2)=C[C@@H](c2ccc(C(F)(F)F)cc2)[C@@H]1CCCO | x | 0.5 | x
CC(C)(C)NC(=O)C(OC(=O)c1ccccc1)c1cccs1 (stereo unspecified) | x | 0.1 | x
CCCC[C@H]1OB(O)C[C@H]2C1=C(COc1ccccc1)Cn1c(=O)n(-c3ccccc3)c(=O)n12 | x | -0.3 | x
O=C(CCCCCC(=O)N/N=C/c1cccs1)NO | x | 1.3 | x
C[C@H]1CN([C@@H](C)CO)C(=O)c2cccc(NC(=O)CCCCCC(=O)Nc3ccccc3N)c2O[C@H]1CN(C)C(=O)Nc1ccc(C(F)(F)F)cc1 | x | -0.3 | x
C[C@@H]1CCCCO[C@@H](CN(C)CC2CCCCC2)[C@H](C)CN([C@H](C)CO)C(=O)c2cc(NC(=O)Nc3cccc4ccccc34)ccc2O1 | x | 2.1 | x
Cc1ccc(S(=O)(=O)Nc2ccc3c(c2)C(=O)N([C@H](C)CO)C[C@@H](C)[C@@H](CN(C)Cc2ccc(Cl)c(Cl)c2)O3)cc1 | 36.3 | x | -18.9
O=C(N/N=C/c1ccc2c(c1)CCO2)c1ccccc1O | -5.9 | -5.3 | -29.6
C[C@@H]1CN([C@H](C)CO)C(=O)c2cc(NS(=O)(=O)c3cccs3)ccc2O[C@H]1CN(C)S(C)(=O)=O | -6.7 | -0.1 | -4.6

Compound activity (PubChem BioAssay)
